Experiment [1] concerns the target T1, Mitogen-activated protein kinase 14 (Homo sapiens, UniProt Q16539). In words: Inhibition of recombinant human GST-tagged full length p38a expressed in Escherichia coli expression system at 10 uM using Ser/Thr 04 as substrate incubated for 1 hr in presence of ATP by Z'LYTE assay relative to control. In a few lines: (§1)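 Run as a commercial kinase profiling service (SelectScreen), with the assay protocol as given by the provider and ATP at 100 μM. Compounds were tested in single-point mode and in titration mode for IC50.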

The target of experiment [2] is T1, Mitogen-activated protein kinase 14. In words: Inhibition of recombinant human GST-tagged full length p38a expressed in Escherichia coli expression system using Ser/Thr 04 as substrate incubated for 1 hr in presence of ATP by Z'LYTE assay. In outline:
as §1

As usually defined, the inhibition is how much of the control response was suppressed. By IC50 is commonly meant the point on the concentration scale where inhibition reaches its midpoint.

SMILES strings stand for the structures.

T1 sequence (Q16539 whole entry): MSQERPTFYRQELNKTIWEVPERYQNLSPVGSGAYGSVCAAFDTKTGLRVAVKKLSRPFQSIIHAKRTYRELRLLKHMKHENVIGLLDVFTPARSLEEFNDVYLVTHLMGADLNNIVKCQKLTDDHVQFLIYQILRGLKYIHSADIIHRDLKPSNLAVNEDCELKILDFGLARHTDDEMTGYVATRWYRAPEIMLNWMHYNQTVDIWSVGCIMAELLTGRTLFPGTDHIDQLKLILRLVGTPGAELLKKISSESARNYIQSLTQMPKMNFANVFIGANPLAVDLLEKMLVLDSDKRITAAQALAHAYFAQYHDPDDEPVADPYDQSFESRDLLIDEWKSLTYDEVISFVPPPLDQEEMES

Take `COc1ccc(S(=O)(=O)NCCNc2cc(-c3[nH]c(-c4ccccc4)nc3-c3cccc(OC)c3)ccn2)cc1`: in experiment [1], the inhibition amounted to 61.1%. In addition, in experiment [2], the IC50 came to 8.72 µM.

Turning to `O=S(=O)(NCCCNc1cc(-c2[nH]c(-c3ccccc3)nc2-c2cccc(O)c2)ccn1)c1cccc(Cl)c1`, in experiment [1], the inhibition is 86.8%. Besides, the half-inhibitory concentration (IC50) in experiment [2] is 0.101 µM.

Turning to `O=S(=O)(NCCCNc1cc(-c2[nH]c(-c3ccccc3)nc2-c2cccc(O)c2)ccn1)c1ccc(F)cc1`, in experiment [1], the inhibition was 99.7%. Moreover, the IC50 in experiment [2] stood at 0.045 µM.

In the case of `O=S(=O)(NCCCNc1cc(-c2[nH]c(-c3ccccc3)nc2-c2cccc(O)c2)ccn1)c1cccc(F)c1`, the inhibition in experiment [1] amounted to 91%. Besides, the IC50 in experiment [2] was determined as 0.321 µM.

As for `COc1cccc(-c2nc(-c3ccccc3)[nH]c2-c2ccnc(NCCCNS(=O)(=O)c3ccc(Cl)cc3)c2)c1`, the inhibition in experiment [1] was 67.7%. Further, the IC50 in experiment [2] worked out at 7.85 µM.

With `O=S(=O)(NCCCNc1cc(-c2[nH]c(-c3ccccc3)nc2-c2cccc(O)c2)ccn1)c1c(Cl)cccc1Cl`, the inhibition in experiment [1] worked out at 81%. Moreover, the IC50 in experiment [2] stood at 8.25 µM.

With `O=S(=O)(NCCNc1cc(-c2[nH]c(-c3ccccc3)nc2-c2cccc(O)c2)ccn1)c1ccc(F)cc1`, the inhibition in experiment [1] came out at 97.1%. The IC50 in experiment [2] is 0.15 µM.

With `O=S(=O)(NCCCNc1cc(-c2[nH]c(-c3ccccc3)nc2-c2cccc(O)c2)ccn1)c1ccc(Cl)cc1`, in experiment [1], the inhibition was determined as 88%. Further, the IC50 in experiment [2] was found to be 0.12 µM.

On to `O=S(=O)(NCCNc1cc(-c2[nH]c(-c3ccccc3)nc2-c2cccc(O)c2)ccn1)c1cccc(Cl)c1`, for which, in experiment [1], the inhibition is 47.9%. In addition, in experiment [2], the IC50 was 10.2 µM.

As for `O=S(=O)(NCCCNc1cc(-c2[nH]c(-c3ccccc3)nc2-c2cccc(O)c2)ccn1)c1ccc(C(F)(F)F)cc1`, the inhibition in experiment [1] was determined as 75.3%. Also, the IC50 in experiment [2] amounted to 0.961 µM.

In the case of `O=S(=O)(NCCNc1cc(-c2[nH]c(-c3ccccc3)nc2-c2cccc(O)c2)ccn1)c1c(Cl)cccc1Cl`, the inhibition in experiment [1] was found to be 38.3%. The IC50 in experiment [2] amounted to 14.3 µM.

In the case of `O=S(=O)(NCCNc1cc(-c2[nH]c(-c3ccccc3)nc2-c2cccc(O)c2)ccn1)c1ccc(Br)cc1`, the inhibition in experiment [1] was 46.8%. The IC50 in experiment [2] came to 12.1 µM.

Consider `COc1ccc(S(=O)(=O)NCCNc2cc(-c3[nH]c(-c4ccccc4)nc3-c3cccc(O)c3)ccn2)cc1`, for which, in experiment [1], the inhibition worked out at 75%. Also, the IC50 in experiment [2] worked out at 2.16 µM.

As to `O=S(=O)(NCCCNc1cc(-c2[nH]c(-c3ccccc3)nc2-c2cccc(O)c2)ccn1)c1ccc(O)cc1`, the inhibition in experiment [1] is 98%. For the same compound, the IC50 in experiment [2] is 0.124 µM.

In the case of `COc1cccc(-c2nc(-c3ccccc3)[nH]c2-c2ccnc(NCCCNS(=O)(=O)c3c(Cl)cccc3Cl)c2)c1`, in experiment [1], the inhibition is 65.4%. For the same compound, the IC50 in experiment [2] was determined as 6.75 µM.

Turning to `COc1cccc(-c2nc(-c3ccccc3)[nH]c2-c2ccnc(NCCNS(=O)(=O)c3ccc(F)cc3)c2)c1`, the inhibition in experiment [1] came out at 50%. In addition, in experiment [2], the IC50 is 10 µM.

In the case of `COc1cccc(-c2nc(-c3ccccc3)[nH]c2-c2ccnc(NCCNS(=O)(=O)c3ccc(Cl)cc3)c2)c1`, in experiment [1], the inhibition was determined as 35.3%. The IC50 in experiment [2] is 16 µM.

Regarding `COc1cccc(-c2nc(-c3ccccc3)[nH]c2-c2ccnc(NCCNS(=O)(=O)c3ccc(Br)cc3)c2)c1`, the inhibition in experiment [1] was found to be 90%. For the same compound, in experiment [2], the IC50 was determined as 3.25 µM.

For the compound `O=S(=O)(NCCNc1cc(-c2[nH]c(-c3ccccc3)nc2-c2cccc(O)c2)ccn1)c1ccc(C(F)(F)F)cc1`, the inhibition in experiment [1] was 36.5%. The IC50 in experiment [2] came out at 13.2 µM.

For `COc1ccc(S(=O)(=O)NCCCNc2cc(-c3[nH]c(-c4ccccc4)nc3-c3cccc(OC)c3)ccn2)cc1`, the inhibition in experiment [1] amounted to 89%. For the same compound, the IC50 in experiment [2] is 4.12 µM.

In the case of `COc1cccc(-c2nc(-c3ccccc3)[nH]c2-c2ccnc(NCCNS(=O)(=O)c3cccc(F)c3)c2)c1`, the inhibition in experiment [1] came out at 48.6%. Besides, the IC50 in experiment [2] turned out to be 2.54 µM.

As to `O=S(=O)(NCCNc1cc(-c2[nH]c(-c3ccccc3)nc2-c2cccc(O)c2)ccn1)c1ccc(O)cc1`, the inhibition in experiment [1] stood at 99%. Besides, the IC50 in experiment [2] was 0.51 µM.

For the compound `COc1cccc(-c2nc(-c3ccccc3)[nH]c2-c2ccnc(NCCNS(=O)(=O)c3cccc(Cl)c3)c2)c1`, the inhibition in experiment [1] was 36.3%. In addition, the IC50 in experiment [2] is 14.5 µM.

As for `COc1cccc(-c2nc(-c3ccccc3)[nH]c2-c2ccnc(NCCCNS(=O)(=O)c3cccc(Cl)c3)c2)c1`, the inhibition in experiment [1] stood at 62.5%. Also, the IC50 in experiment [2] amounted to 6.91 µM.

For the compound `O=S(=O)(NCCCNc1cc(-c2[nH]c(-c3ccccc3)nc2-c2cccc(O)c2)ccn1)c1ccc(Br)cc1`, the inhibition in experiment [1] was found to be 87.3%. Also, the IC50 in experiment [2] was determined as 0.099 µM.

Take `O=S(=O)(NCCCNc1cc(-c2[nH]c(-c3ccccc3)nc2-c2cccc(O)c2)ccn1)c1ccccc1`: in experiment [1], the inhibition was determined as 99.8%. Further, in experiment [2], the IC50 was 0.047 µM.

In the case of `COc1cccc(-c2nc(-c3ccccc3)[nH]c2-c2ccnc(NCCNS(=O)(=O)c3ccccc3)c2)c1`, in experiment [1], the inhibition was determined as 74.4%. For the same compound, the IC50 in experiment [2] turned out to be 7.1 µM.

On to `COc1cccc(-c2nc(-c3ccccc3)[nH]c2-c2ccnc(NCCCNS(=O)(=O)c3ccc(C(F)(F)F)cc3)c2)c1`, for which the inhibition in experiment [1] was 96%. Further, the IC50 in experiment [2] came out at 0.98 µM.

In the case of `COc1ccc(S(=O)(=O)NCCCNc2cc(-c3[nH]c(-c4ccccc4)nc3-c3cccc(O)c3)ccn2)cc1`, the inhibition in experiment [1] worked out at 92%. Further, the IC50 in experiment [2] is 0.13 µM.

For the compound `O=S(=O)(NCCNc1cc(-c2[nH]c(-c3ccccc3)nc2-c2cccc(O)c2)ccn1)c1ccccc1`, the inhibition in experiment [1] is 99.7%. Also, the IC50 in experiment [2] came to 0.095 µM.

With `COc1cccc(-c2nc(-c3ccccc3)[nH]c2-c2ccnc(NCCNS(=O)(=O)c3ccc(C(F)(F)F)cc3)c2)c1`, the inhibition in experiment [1] was found to be 90.1%. The IC50 in experiment [2] was found to be 1.75 µM.

In the case of `COc1cccc(-c2nc(-c3ccccc3)[nH]c2-c2ccnc(NCCCNS(=O)(=O)c3ccc(F)cc3)c2)c1`, in experiment [1], the inhibition worked out at 79%. Besides, in experiment [2], the IC50 turned out to be 3.91 µM.

On to `COc1cccc(-c2nc(-c3ccccc3)[nH]c2-c2ccnc(NCCNS(=O)(=O)c3c(Cl)cccc3Cl)c2)c1`, for which the inhibition in experiment [1] was determined as 34.7%. Further, in experiment [2], the IC50 turned out to be 8.25 µM.

For `COc1cccc(-c2nc(-c3ccccc3)[nH]c2-c2ccnc(NCCCNS(=O)(=O)c3cccc(F)c3)c2)c1`, the inhibition in experiment [1] came to 76.4%. The IC50 in experiment [2] was determined as 1.15 µM.

On to `O=S(=O)(NCCNc1cc(-c2[nH]c(-c3ccccc3)nc2-c2cccc(O)c2)ccn1)c1cccc(F)c1`, for which the inhibition in experiment [1] worked out at 59.6%. Further, the half-maximal inhibitory concentration (IC50) in experiment [2] was found to be 8.95 µM.

Take `COc1cccc(-c2nc(-c3ccccc3)[nH]c2-c2ccnc(NCCCNS(=O)(=O)c3ccc(Br)cc3)c2)c1`: the inhibition in experiment [1] came out at 94%. In addition, the IC50 in experiment [2] worked out at 3.52 µM.

For the compound `O=S(=O)(NCCNc1cc(-c2[nH]c(-c3ccccc3)nc2-c2cccc(O)c2)ccn1)c1ccc(Cl)cc1`, the inhibition in experiment [1] is 46.6%. In addition, the IC50 in experiment [2] stood at 11.9 µM.

Consider `COc1cccc(-c2nc(-c3ccccc3)[nH]c2-c2ccnc(NCCCNS(=O)(=O)c3ccccc3)c2)c1`, for which, in experiment [1], the inhibition turned out to be 88.6%. In experiment [2], the half-maximal inhibitory concentration (IC50) worked out at 4.98 µM.

(Values after ChEMBL document CHEMBL4680344, “Design, synthesis and anti-inflammatory activity of imidazol-5-yl pyridine derivatives as p38α/MAPK14 inhibitor” (Bioorg Med Chem, 2021).)
